Measured values: ChEMBL document CHEMBL1221398, “Chemical constituents of the deep reef caribbean sponges Plakortis angulospiculatus and Plakortis halichondrioides and their anti-inflammatory activities” (J Nat Prod, 2010)
The source made the active and inactive calls. The calls are words filed in the database; no cut-off is given here.

Tests used:
HL-60 [1] = experiment: Cytotoxicity against human HL60 cells up to 25 ug/mL
HL-60 [2] = experiment: Antioxidant activity against PMA-treated human HL60 cells assessed as inhibition of ROS generation
RAW264.7 = experiment: Cytotoxicity against mouse RAW264.7 cells up to 25 ug/mL
[3] = Inhibition of LPS-induced NOS activity in mouse RAW264.7 cells; format: cell-based
Outline: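 Mouse RAW 264.7 macrophages were stimulated with LPS. iNOS activity was read as the decrease in nitrite production relative to untreated vehicle controls, with L-NMMA as positive control. Compounds were tested up to 25 µg/mL.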

[4] = Inhibition of NF-kappaB-mediaated transcription in human SW1353 cells by reporter gene assay; format: cell-based
Outline: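 Luciferase reporter gene assay for NF-κB-mediated transcription in SW 1353 cells, with parthenolide as positive control. A luciferase construct carrying SP-1 binding sites served as a control for nonspecific transcription inhibition.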

[5] = Homo sapiens, SW1353, read-out: IC50

Structure (SMILES)	Activity (HL-60 [1])	Activity (HL-60 [2])	Activity (RAW264.7)	IC50 ([3]; read-out: IC50) [µM]	IC50 [4, 5] [µM]	IC50 ([4]; sw1353)	IC50 [3]
CC(=O)/C=C(/C)C(=O)/C(C)=C/C(C)=C/C(C)/C=C/c1ccccc1 (centres undefined)	Non-toxic	inactive	Non-toxic				
CC(=O)C/C(C)=C/C(C)/C=C/c1ccccc1 (centres undefined)	Non-toxic	inactive	Non-toxic				
CCC(O)/C(C)=C/C(C)C(O)/C(C)=C/C(C)=C/C(C)/C=C/c1ccccc1 (centres undefined)	Non-toxic	inactive	Non-toxic	64.1	25.6		
C=C1C(=O)O[C@@H]2C3O[C@]3(C)CC/C=C(\C)CC[C@@H]12 (some centres undefined)	Non-toxic	inactive	Non-toxic		3.3		
CC1=C[C@](C)(/C=C/C=C/c2ccccc2)[C@](C)(C(=O)O)[C@H]2C(C)=C[C@@H](C)[C@H]12 [22,27-DINOR-ZYGGOMPHIC ACID B]	Non-toxic	inactive	Non-toxic	30.4	27.9		
CCC1=C[C@@H](C)[C@@H]2C(C)=C[C@](C)(/C=C/C=C/c3ccccc3)[C@](C)(C(=O)O)[C@@H]12 [22-NOR-ZYGGOMPHIC ACID B]	Non-toxic	inactive	Non-toxic	19.9		Not Active	
CCC1=C[C@@H](C)[C@@H]2C(C)=C[C@@](/C=C/c3ccccc3)(CC)[C@](C)(C(=O)O)[C@@H]12 [24-NOR-SPICULOIC ACID B]	Non-toxic	inactive	Non-toxic	54.9	0.47		
CC1=C[C@](C)(/C=C(C)/C=C/c2ccccc2)[C@](C)(C(=O)O)[C@H]2C(C)=C[C@@H](C)[C@H]12 [27-NOR-ZYGGOMPHIC ACID B]	Non-toxic	inactive	Non-toxic	18.6	2.28		
CCC1=C[C@@](/C=C/c2ccccc2)(CC)[C@](C)(C(=O)O)[C@H]2C(CC)=C[C@@H](C)[C@H]12 [SPICULOIC ACID B]	Non-toxic	inactive	Non-toxic		27.2		Not Active
CNC(=N)NCCC[C@H](N)C(=O)O [TILARGININE]	Non-toxic	inactive	Non-toxic	> 101			
CCC1=C[C@@H](C)[C@@H]2C(C)=C[C@](C)(/C=C(C)/C=C/c3ccccc3)[C@](C)(C(=O)O)[C@@H]12 [ZYGGOMPHIC ACID B]	Non-toxic	inactive	Non-toxic	> 64.1	25.8		
